# Lmaj promast: Leishmania major promastigote growth inhibition, primary screen; Leishmania major promastigotes, resazurin fluorescence viability; hit rate 9% among 200,000; inhibition, % at 10 µM; in the data active means inhibition above about 50%;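 further: promastigotes grown with compound for 44 hours at 28 °C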
# PTEN del growth: growth suppression of PTEN-null HCT116, primary screen, cell-based, CellTiter-Glo. HCT116 PTEN-null viability, 60 h; hits give low values. viability, % at 10 µM. hit rate 1.2% among 140,000. AID 827, 2007;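 active means viability at or below a set limit, 4 SD under the median of all tested compounds, cut at about 3.7% in these data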;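 further: PTEN knockout HCT116 line with beta catenin targeted HCT116 as companion control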
# PMI act: activators of human PMI, primary screen, biochemical, fluorescence intensity, near-Km mannose 6-phosphate. Mannose-6-phosphate isomerase (Homo sapiens), P34949. purified human PMI, coupled resazurin fluorescence, 20 min; hits give high values; 1 = vehicle control, 0 substrate-free wells. activation factor at 20 µM. hit rate 0.005% among 190,000. AID 1214, 2008;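 active means activation factor of 2 or more at 20 µM, relative to plate controls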
# Target sequence (P34949 whole entry, looked up): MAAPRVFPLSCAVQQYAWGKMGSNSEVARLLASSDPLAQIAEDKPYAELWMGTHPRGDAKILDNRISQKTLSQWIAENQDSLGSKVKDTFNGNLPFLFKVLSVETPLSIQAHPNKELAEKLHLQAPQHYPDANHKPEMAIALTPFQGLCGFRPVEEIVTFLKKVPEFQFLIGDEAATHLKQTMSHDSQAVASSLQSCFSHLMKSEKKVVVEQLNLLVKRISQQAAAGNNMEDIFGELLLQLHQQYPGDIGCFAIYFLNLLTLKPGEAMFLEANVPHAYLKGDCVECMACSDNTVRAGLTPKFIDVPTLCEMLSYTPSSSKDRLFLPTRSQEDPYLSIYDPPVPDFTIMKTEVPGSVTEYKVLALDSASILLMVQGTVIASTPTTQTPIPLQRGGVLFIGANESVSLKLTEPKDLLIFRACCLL
# HCT116 bCat-KO: primary screen for growth suppressors in beta-catenin knockout HCT116 cells (colon tumor, human) | HCT116 beta-catenin knockout viability, CellTiter-Glo, 60 h; hits give low values | viability, % at 10 µM | hit rate 1.5% among 140,000;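 active means viability at or under a set limit, the compound median less 4 SD, cut at about 6% in these data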;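 further: 0% = Hyamine 1622 control at 20 µM and 100% = untreated cell control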
# PMI act hi M6P: human PMI activators, high substrate, primary screen, biochemical, fluorescence intensity, near-saturating mannose 6-phosphate | Mannose-6-phosphate isomerase (Homo sapiens), P34949 | coupled PMI enzyme assay, resazurin fluorescence, 20 min; hits give high values; 1 = untreated enzyme, 0 = substrate-free blank | activation factor at 20 µM | hit rate 0.34% among 190,000;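 active means activation factor of 2 or more at 20 µM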
#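 Test system: human phosphomannose isomerase with PGI, G6PDH, diaphorase coupling enzymes / Doses: 20 µM compound, 1% DMSO / Times: enzyme reaction with compound 20 min at room temperature / Measured by: Diaphorase-driven resazurin-to-resorufin fluorescence, excitation 544, emission 590 nm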
# An asterisk follows results filed as active; · = no result shown. Most compounds without a hit are left out; they make up all but 9.6% or so of the library.
SMILES,Lmaj promast,PTEN del growth,PMI act,HCT116 bCat-KO,PMI act hi M6P
OC(CNCCc1ccc(C(F)(F)F)cc1)COc1ccc2ccccc2c1 (stereo unspecified),99.0*,22.6,1,8.9,1
COC(=O)c1ccc(C(=O)NC(=S)Nc2nc3c(s2)CC(C)CC3)cc1 (stereo unspecified),-7.8,95.4,0.9,92.3,1
O=C(Nc1ccccc1N1CCOCC1)c1cc(-c2ccco2)nc2ccccc12,2.2,52.0,0.8,62.8,1
CCOC(=O)C1CCCN(C(=O)c2sc3nc(-c4ccc(OC)cc4)cn3c2C)C1 (stereo unspecified),99.8*,83.8,1.1,92.0,1.4
CCOC(=O)c1sc2nc(SCC#N)n(CC3CCCO3)c(=O)c2c1C (stereo unspecified),-2.3,10.8,1,6.0*,1
CCCCn1c(=N)n(CC(O)COc2cccc(C)c2)c2ccccc21 (stereo unspecified),100.4*,1.5*,0.9,1.7*,0.9
Cc1cc(/C=N/NC(N)=S)c(C)n1-c1ccc(Cl)cc1,89.0*,75.7,1.1,76.8,1.1
O=C(Cn1cnc2cc(Cl)ccc2c1=O)Nc1ccc2c(c1)OCO2,-3.0,96.1,1,81.3,1
COc1ccc2nc(SCC(=O)NC3CCCc4ccccc43)[nH]c2c1 (stereo unspecified),74.7*,92.6,0.9,80.2,1
CCN(CC)C(=O)C1=C(C)Nc2ncnn2C1c1cccnc1 (stereo unspecified),-7.0,·,1,·,1.1
COc1cc(/C=C(\C#N)C(N)=O)ccc1OS(=O)(=O)c1ccc(C)cc1,0.6,46.7,0.8,34.0,0.9
COc1ccc(-n2cnc3cc(C(=O)NCCN4CCOCC4)ccc32)cc1,0.3,·,1.1,·,1
Cc1ccc2nc(NC(=O)CCCC(=O)O)sc2c1,-4.4,·,0.9,·,1
O=C(NCc1nc2ccccc2[nH]1)C1=C[C@@H](c2ccc(Br)cc2)C[C@@H](OCc2ccc(CO)cc2)O1,78.0*,·,0.9,·,1
CCN1C(=O)CC(N2CCN(c3cccc(OC)c3)CC2)C1=O (stereo unspecified),-5.7,·,0.9,·,0.9
COc1ccc2cc(/C=N/NC(=O)c3ccc(CN(c4cccc(Cl)c4Cl)S(C)(=O)=O)cc3)c(Cl)nc2c1,80.5*,91.3,1.1,87.4,1
CCOC(=O)c1ccc(NC(=O)c2cccc(S(=O)(=O)N3c4ccccc4CC3C)c2)s1 (stereo unspecified),99.2*,15.4,1,20.0,1
CC(C)CN(C)C(=O)CCc1nnc(Cc2ccc(-c3ccccc3)cc2)o1,4.2,·,0.9,·,0.9
CC(=O)Nc1ccc(NC(=O)CCn2c(=S)oc3ccccc32)cc1,-3.3,·,0.9,·,0.9
Cc1cccc(NC(=O)c2ccc(C3SCC(=O)N3CCc3ccccc3)cc2)c1 (stereo unspecified),96.3*,28.1,0.8,26.5,0.8
CC(C)(C)C(=O)Cn1c(=N)n(Cc2ccccc2Cl)c2ccccc21,100.4*,87.9,1,87.1,1.1
O=c1[nH]snc1N1CCOCC1,19.2,·,1.3,·,1.1
Cc1ccc(N2CCN(S(=O)(=O)N3CCCCC3)CC2)cc1Cl,76.1*,100.0,1,86.3,1
COc1ccc(C(c2nnnn2CCc2ccccc2)N2CCN(C)CC2)cc1OC (stereo unspecified),-5.4,93.0,0.9,87.1,0.9
CC(C)(C)NCc1cccn1-c1sc2c(c1C#N)CCCC2,78.4*,71.6,1,73.9,1
SMILES,Lmaj promast,PTEN del growth,PMI act,HCT116 bCat-KO,PMI act hi M6P
CCCCNc1cc(C)nc(NCc2ccccc2)n1,100.5*,1.5*,1,1.3*,1
CCOCCCNC(=O)/C(C#N)=C/c1ccccc1F,28.4,·,1.1,·,0.9
S=C(Nc1ccc(Cl)cc1)N1CCCC1,9.1,96.3,1.1,90.8,1.1
O=C(O)c1cc(N/N=C/C(Cl)=C/c2ccccc2)ccc1Cl,3.1,·,1.6,·,1.4
COc1cc(/C=N/NC(N)=O)cc([N+](=O)[O-])c1O,-2.2,·,0.9,·,0.6
Cc1cc(C)cc(NC(=O)CSc2ncc(S(=O)(=O)c3ccccc3)c(=O)[nH]2)c1,52.8*,97.6,1.1,93.7,1.1
COc1ccc(CNC(=O)CN(C(=O)CCC(=O)Nc2ccccn2)c2cccc(C)c2)cc1,50.2*,·,·,·,·
O=C(Nc1cc([N+](=O)[O-])ccc1Cl)C(Sc1ccccc1)c1ccccc1 (stereo unspecified),96.1*,70.9,0.8,82.4,0.9
CC1CC(C)CN(CC(=O)NC(c2ccccc2)c2ccccc2)C1 (stereo unspecified),6.9,·,1,·,1.1
Cc1ccc(NC(=O)CSc2nnc(NC(=O)c3ccc(S(=O)(=O)N4CCOCC4)cc3)s2)cc1,-12.4,104.6,1,97.9,1.1
CC(=NCCc1c(C)[nH]c2ccc(C)cc12)C1=C(O)CC(c2ccccc2)CC1=O (stereo unspecified),98.2*,14.6,0.8,15.6,0.9
CC(CN1CCCCC1)OC(=O)C(C)(c1ccccc1)c1ccccc1 (stereo unspecified),100.2*,79.2,1,88.4,1.1
CN(CCNC(=O)CN1CCN(Cc2ccccc2Cl)C1=O)Cc1ccccc1,58.6*,91.1,1.1,86.5,1
O=C(CCc1c[nH]c2ccccc12)N1CCN(c2ccc(O)cc2)CC1,14.7,·,0.8,·,0.5
CCOC(=O)C1CCN(Cc2ccccc2C(F)(F)F)CC1,-5.1,106.3,1,81.0,1.1
COC(=O)c1ccc(CSc2nc(C)nc3sc(C)c(C)c23)o1,2.0,81.4,1,84.4,1
O=C(/C=C1\NC2(CCCC2)Cc2ccccc21)C(=O)N/N=C/c1ccc(O)c(O)c1,62.2*,24.7,0.6,22.0,0.8
CCN(C(=O)Cc1cccs1)c1nnc(-c2cccnc2)s1,-1.5,92.1,1.2,100.3,1.4
Cc1cc(Cl)n2nc(C)c(-c3ccc(Cl)cc3)c2n1,27.2,·,1.2,·,1.1
Cc1ccc(Cn2c(=N)n(CC(O)c3ccco3)c3ccccc32)cc1 (stereo unspecified),20.9,58.4,1,61.9,1.2
CC(c1ccccc1)N1CCC(CNC(=S)Nc2cccc(Cl)c2)C1 (stereo unspecified),94.9*,·,0.9,·,1
COc1cc(/C=N/NC(N)=S)ccc1OCc1ccc(C)cc1,100.3*,57.6,1,68.4,1
Cc1ccc(C)c(/C=C/C(=O)c2ccccc(=O)c2O)c1,99.4*,8.2,1.1,11.8,1.2
O=C(NNc1ccccc1)C(=O)N1CCCCC1,66.7*,102.8,0.9,96.5,1
C=C1c2ccccc2NC(=O)N1c1ccc(OC)cc1,-0.6,·,1.7,·,2.5*
O=C(Nc1cc(SCCO)cc([N+](=O)[O-])c1)c1ccco1,61.4*,89.9,1.1,87.5,1.1
O=C(C1CCN(S(=O)(=O)c2ccc(Cl)cc2)CC1)N1CCOCC1,-8.8,93.5,1.2,95.4,1.2
CCOC(=O)N1CCN(S(=O)(=O)c2ccc(C(=O)Nc3nnc(CC)o3)cc2)CC1,59.0*,100.3,1.2,88.4,1.2
